In general, inhibition refers to the change of the read-out against control, counted positive when it falls. A word on the Emax: it is the maximal effect, on the per cent scale that the assay sets. For orientation: EC50 means the concentration that produces a half-maximal response.

The values below come from ChEMBL document CHEMBL4842314, “Synthesis and SAR evaluation of coumarin derivatives as potent cannabinoid receptor agonists” (Eur J Med Chem, 2021).

In assay [1] the target is T1, Cannabinoid receptor 1 (Homo sapiens, UniProt P21554). The experiment in a line: Displacement of [3H]-CP55940 from human recombinant CB1 receptor expressed in CHO-K1 cell membrane at 1 uM measured after 3 hrs by scintillation spectrometry. Format: cell membranes. (In a radioligand displacement assay an active substance lowers the binding of a labelled ligand.)
Assay [2] addresses T2, Cannabinoid receptor 2 (Homo sapiens, UniProt P34972). Briefly: Displacement of [3H]-CP55940 from human recombinant CB2 receptor expressed in CHO-K1 cell membrane measured after 3 hrs by scintillation spectrometry. Format: cell membranes.
For assay [3], the target named is T2, Cannabinoid receptor 2. Briefly: Agonist activity at human recombinant CB2 receptor expressed in CHO-K1 cell membrane assessed as increase in GTPgammaS binding at 1 uM pretreated for 30 mins followed by [35S]GTPgammaS addition for 90 mins by [35S]GTP-gammaS binding assay relative to CP55940. Conditions: time 120.0 min. Format: functional, cell membranes. In outline:
(§1)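 Membranes (5 μg) from PathHunter CHOK1 cells stably expressing hCB1 or hCB2 pre-incubated 30 min at room temperature with test ligand at 1 μM final, 1 μM GDP and 5 μg saponin in Tris-HCl pH 7.4, MgCl2, NaCl, EDTA, BSA, DTT. [35S]GTPγS (0.3 nM final) was then added for 90 min at 25 °C. Filtration on GF/B. Emax given relative to CP55,940 (100%), two experiments in duplicate.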
(In general: Binding of GTPγS marks nucleotide exchange on a G protein.)

The target of assay [4] is T1, Cannabinoid receptor 1. The experiment in a line: Displacement of [3H]-CP55940 from human recombinant CB1 receptor expressed in CHO-K1 cell membrane measured after 3 hrs by scintillation spectrometry. Format: cell membranes.
Assay [5] deals with T2, Cannabinoid receptor 2. The experiment in a line: Displacement of [3H]-CP55940 from human recombinant CB2 receptor expressed in CHO-K1 cell membrane at 1 uM measured after 3 hrs by scintillation spectrometry. It counts as cell membranes.
The target in assay [6] is T1, Cannabinoid receptor 1. Briefly: Agonist activity at human recombinant CB1 receptor expressed in CHO-K1 cell membrane assessed as increase in GTPgammaS binding at 1 uM pretreated for 30 mins followed by [35S]GTPgammaS addition for 90 mins by [35S]GTP-gammaS binding assay relative to CP55940. The note with it: time 120.0 min. Format: functional, cell membranes. In outline: as §1

Assay [7] has as its target T2, Cannabinoid receptor 2. Briefly: Agonist activity at human recombinant CB2 receptor expressed in CHO-K1 cell membrane assessed as increase in GTPgammaS binding pretreated for 30 mins followed by [35S]GTPgammaS addition for 90 mins by [35S]GTP-gammaS binding assay. It counts as functional, cell membranes. In short, it runs like this: (§2)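 Concentration-response [35S]GTPγS binding on 5 μg hCB1 or hCB2 CHOK1 membranes. Ligand, 1 μM GDP and saponin pre-incubated 30 min at room temperature, then 0.3 nM [35S]GTPγS added for 90 min at 25 °C. Filtration read-out. Three experiments in duplicate.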

The species named for the next assay is Homo sapiens. Briefly: Selectivity ratio of Ki for human recombinant CB2 receptor expressed in CHO-K1 cell membrane to Ki for human recombinant CB1 receptor expressed in CHO-K1 cell membrane. It counts as cell-based.
The target of assay [8] is T1, Cannabinoid receptor 1. The experiment in a line: Agonist activity at human recombinant CB1 receptor expressed in CHO-K1 cell membrane assessed as increase in GTPgammaS binding pretreated for 30 mins followed by [35S]GTPgammaS addition for 90 mins by [35S]GTP-gammaS binding assay. It counts as functional, cell membranes. In outline:
as §2

Molecules are shown by their SMILES.

T1 sequence (P21554 whole entry): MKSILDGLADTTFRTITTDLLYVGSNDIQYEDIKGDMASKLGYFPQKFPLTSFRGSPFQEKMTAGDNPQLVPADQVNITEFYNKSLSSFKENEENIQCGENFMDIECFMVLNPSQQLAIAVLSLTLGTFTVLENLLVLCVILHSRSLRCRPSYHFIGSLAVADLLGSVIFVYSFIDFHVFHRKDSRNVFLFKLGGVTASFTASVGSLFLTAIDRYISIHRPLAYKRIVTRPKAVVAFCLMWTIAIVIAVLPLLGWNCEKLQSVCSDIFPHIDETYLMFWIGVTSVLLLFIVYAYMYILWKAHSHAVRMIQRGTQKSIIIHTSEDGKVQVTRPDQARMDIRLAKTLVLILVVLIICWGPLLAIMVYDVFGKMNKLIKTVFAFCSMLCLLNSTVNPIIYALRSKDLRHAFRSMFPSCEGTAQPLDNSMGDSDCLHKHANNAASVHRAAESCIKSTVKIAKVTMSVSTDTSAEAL
T2 sequence (P34972 whole entry): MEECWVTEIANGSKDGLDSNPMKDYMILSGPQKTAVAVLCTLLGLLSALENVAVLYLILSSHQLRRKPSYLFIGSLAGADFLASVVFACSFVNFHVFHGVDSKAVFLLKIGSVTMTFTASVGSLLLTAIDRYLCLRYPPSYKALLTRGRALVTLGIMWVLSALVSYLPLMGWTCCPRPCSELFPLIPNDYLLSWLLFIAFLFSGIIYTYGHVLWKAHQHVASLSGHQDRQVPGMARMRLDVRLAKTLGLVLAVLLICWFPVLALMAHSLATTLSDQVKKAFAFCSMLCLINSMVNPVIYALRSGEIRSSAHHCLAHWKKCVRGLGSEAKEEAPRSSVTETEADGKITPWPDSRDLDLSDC

With `CCCCCc1cc(OC)c2cc(Cc3cccnc3)c(=O)oc2c1`, the inhibition at Cannabinoid receptor 1 [1] (filed as agonist) and on Cannabinoid receptor 2 [5] (filed as agonist) was more than 50% throughout. In addition, the Ki on Cannabinoid receptor 2 [2] (read-out: Ki) was 56.5 nM; on Cannabinoid receptor 1 [4] (read-out: Ki) it was 171 nM. The maximal response (Emax) on Cannabinoid receptor 2 [3] (filed as agonist) and on Cannabinoid receptor 1 [6] (filed as agonist) was 40% in each case.
Take `CCCCC1(c2cc(O)c3cc(CCC)c(=O)oc3c2)CCCC1`: the inhibition at Cannabinoid receptor 1 [1] (filed as agonist) is 47%; at Cannabinoid receptor 2 [5] (filed as agonist), more than 50%. The Ki at Cannabinoid receptor 2 [2] (read-out: Ki) is 18.6 nM; on Cannabinoid receptor 1 [4] (read-out: pKi (converted)), more than 1000 nM. In addition, on Cannabinoid receptor 2 [3] (filed as agonist), the Emax was 91%.
For the compound `CCCCc1cc2c(O)cc(C3(CCCC)CCCC3)cc2oc1=O`, the EC50 on Cannabinoid receptor 2 [7] was 18 nM. In addition, the inhibition is 50% on Cannabinoid receptor 1 [1] (filed as agonist) and more than 50% at Cannabinoid receptor 2 [5] (filed as agonist). The Ki on Cannabinoid receptor 2 [2] (read-out: Ki) was 13.7 nM; at Cannabinoid receptor 1 [4] (read-out: pKi (converted)), 1000 nM. Moreover, at Cannabinoid receptor 2 [3] (filed as agonist), the Emax worked out at 85%.
On to `CCCCC1(c2cc(O)c3cc(C)c(=O)oc3c2)CCCCC1`, for which the values for the inhibition at Cannabinoid receptor 1 [1] and at Cannabinoid receptor 2 [5] (filed as agonist) were 19% and more than 50%, respectively. Further, the Ki is 106 nM at Cannabinoid receptor 2 [2] (read-out: Ki) and more than 1000 nM on Cannabinoid receptor 1 [4] (read-out: pKi (converted)). At Cannabinoid receptor 2 [3] (filed as agonist), the Emax was determined as 66%.
As to `CCCCC1(c2cc(O)c3cc(Cc4ccccn4)c(=O)oc3c2)CCCCC1`, the EC50 at Cannabinoid receptor 2 [7] came out at 42 nM. Moreover, the figures for the inhibition at Cannabinoid receptor 1 [1] and at Cannabinoid receptor 2 [5] (filed as agonist) were -7% and more than 50%, respectively. Also, the figures for the Ki on Cannabinoid receptor 2 [2] (read-out: Ki) and on Cannabinoid receptor 1 [4] (read-out: pKi (converted)) were 71.9 nM and more than 1000 nM, respectively. In addition, the Emax at Cannabinoid receptor 2 [3] (filed as agonist) came out at 68%.
On to `CCCCC1(c2cc(O)c3cc(Cc4cccnc4)c(=O)oc3c2)CCCC1`, for which the results for the inhibition on Cannabinoid receptor 1 [1] and at Cannabinoid receptor 2 [5] (filed as agonist) were 19% and more than 50%, respectively. In addition, the Ki on Cannabinoid receptor 2 [2] (read-out: Ki) was 310 nM; at Cannabinoid receptor 1 [4] (read-out: pKi (converted)), more than 1000 nM. Besides, the Emax on Cannabinoid receptor 2 [3] (filed as agonist) was determined as 82%.
For the compound `CCCCC1(c2cc(O)c3cc(CC)c(=O)oc3c2)CCCC1`, the inhibition on Cannabinoid receptor 1 [1] was 34%; on Cannabinoid receptor 2 [5] (filed as agonist), more than 50%. Further, the Ki at Cannabinoid receptor 2 [2] (read-out: Ki) is 60.6 nM; at Cannabinoid receptor 1 [4] (read-out: pKi (converted)), more than 1000 nM. In addition, at Cannabinoid receptor 2 [3] (filed as agonist), the Emax was 87%.
For `CCCCc1cc2c(O)cc(C3(CCCC)CCCCC3)cc2oc1=O`, the inhibition is 48% on Cannabinoid receptor 1 [1] (filed as agonist) and more than 50% at Cannabinoid receptor 2 [5] (filed as agonist). Further, the Ki on Cannabinoid receptor 2 [2] (read-out: Ki) was 12.5 nM; on Cannabinoid receptor 1 [4] (read-out: pKi (converted)), more than 1000 nM. Also, the Ratio Ki in the assay filed under Homo sapiens worked out at 79. Moreover, on Cannabinoid receptor 2 [3] (filed as agonist), the Emax was found to be 65%.
For `CCCCC1(c2cc(O)c3cc(CCC)c(=O)oc3c2)CCCCC1`, the EC50 was found to be 1120 nM at Cannabinoid receptor 1 [8] and 4.51 nM on Cannabinoid receptor 2 [7]. Further, the inhibition on Cannabinoid receptor 1 [1] (filed as agonist) and at Cannabinoid receptor 2 [5] (filed as agonist) was more than 50% each time. Moreover, the Ki was determined as 6.5 nM at Cannabinoid receptor 2 [2] (read-out: Ki) and 159 nM at Cannabinoid receptor 1 [4] (read-out: Ki). In addition, the values for the Emax at Cannabinoid receptor 2 [3] (filed as agonist) and at Cannabinoid receptor 1 [6] were 62% and 23%, respectively.
Turning to `CCCCCc1cc(OC)c2cc(Cc3ccccn3)c(=O)oc2c1`, the EC50 came to 1010 nM on Cannabinoid receptor 1 [8] and 188 nM on Cannabinoid receptor 2 [7]. Further, the inhibition on Cannabinoid receptor 1 [1] (filed as agonist) and on Cannabinoid receptor 2 [5] (filed as agonist) was more than 50% throughout. The Ki on Cannabinoid receptor 2 [2] (read-out: Ki) came to 82.4 nM; on Cannabinoid receptor 1 [4] (read-out: Ki), 70.3 nM. Further, the Emax on Cannabinoid receptor 2 [3] turned out to be 34%; at Cannabinoid receptor 1 [6] (filed as agonist), 46%.
Regarding `CCCCC1(c2cc(O)c3cc(CC)c(=O)oc3c2)CCCCC1`, the values for the inhibition at Cannabinoid receptor 1 [1] and on Cannabinoid receptor 2 [5] (filed as agonist) were 39% and more than 50%, respectively. Further, the Ki at Cannabinoid receptor 2 [2] (read-out: Ki) is 39.1 nM; at Cannabinoid receptor 1 [4] (read-out: pKi (converted)), more than 1000 nM. Moreover, on Cannabinoid receptor 2 [3] (filed as agonist), the Emax amounted to 65%.
As for `CCCCCCC(C)(C)c1cc(O)c2cc(Cc3ccccc3C(F)(F)F)c(=O)oc2c1`, the inhibition at Cannabinoid receptor 1 [1] (filed as agonist) is 49%; at Cannabinoid receptor 2 [5] (filed as agonist) it was 42%. Besides, the Ki on Cannabinoid receptor 2 [2] (read-out: pKi (converted)) was more than 1000 nM; on Cannabinoid receptor 1 [4] (read-out: pKi (converted)) it was 1000 nM.
`CCCCC(C)(C)c1cc(OC)c2cc(Cc3ccccc3OC)c(=O)oc2c1`: the inhibition at Cannabinoid receptor 1 [1] (filed as agonist) and at Cannabinoid receptor 2 [5] (filed as agonist) was more than 50% throughout. The Ki at Cannabinoid receptor 2 [2] (read-out: Ki) is 231 nM; on Cannabinoid receptor 1 [4] (read-out: Ki), 196 nM.
Take `CCCCCCC(C)(C)c1cc(O)c2cc(Cc3ccccc3C)c(=O)oc2c1`: the results for the inhibition on Cannabinoid receptor 1 [1] (filed as agonist) and on Cannabinoid receptor 2 [5] (filed as agonist) were 47% and more than 50%, respectively. For the same compound, the values for the Ki on Cannabinoid receptor 2 [2] (read-out: Ki) and on Cannabinoid receptor 1 [4] (read-out: pKi (converted)) were 222 nM and more than 1000 nM, respectively.
Consider `CCCCCc1cc(OC)c2cc(Cc3ccncc3)c(=O)oc2c1`, for which the inhibition at Cannabinoid receptor 1 [1] is 0%; on Cannabinoid receptor 2 [5] it was 11%. For the same compound, the Ki at Cannabinoid receptor 2 [2] (read-out: pKi (converted)) and on Cannabinoid receptor 1 [4] (read-out: pKi (converted)) was more than 1000 nM in each case.
For `CCCCC(C)(C)c1cc(OC)c2cc(Cc3ccccc3C)c(=O)oc2c1`, the inhibition at Cannabinoid receptor 1 [1] (filed as agonist) is more than 50%; at Cannabinoid receptor 2 [5] it was 32%. Also, the Ki was more than 1000 nM on Cannabinoid receptor 2 [2] (read-out: pKi (converted)) and 217 nM at Cannabinoid receptor 1 [4] (read-out: Ki).
Take `CCCCC(C)(C)c1cc(O)c2cc(Cc3ccccc3)c(=O)oc2c1`: the inhibition at Cannabinoid receptor 1 [1] was found to be 12%; on Cannabinoid receptor 2 [5], 24%. The Ki on Cannabinoid receptor 2 [2] (read-out: pKi (converted)) and at Cannabinoid receptor 1 [4] (read-out: pKi (converted)) was more than 1000 nM in each case.
